From ChEMBL document CHEMBL5712920, “The histone methyltransferase inhibitor A-366 enhances hemoglobin expression in erythroleukemia cells upon co-exposure with chemical inducers in culture” (J Biol Res (Thessalon), 2021) come the findings set out here.

Structures are written as SMILES. A value given as a limit tells only on which side of the number the result lay.

Series [1] concerns the target Histone-lysine N-methyltransferase EZH2 (Mus musculus) (UniProt Q61188). Put plainly: Inhibition of EZH2 in HMBA-stiumulated mouse FLC clone 745 cells assessed as increase in erythroid differentiation at IC50 concentration measured after 96 hrs by benzidine-H2O2 based assay (reference value: 79.45%). It is filed as cell-based.
The nature of series [2]: Cytotoxicity against mouse FLC clone 745 cells assessed as reduction in cell viability measured after 48 hrs by Neubauer chamber based microscopic analysis. The series is classed as toxicity.
A short description of series [3]: Cytotoxicity against HMBA-stiumulated mouse FLC clone 745 cells assessed as cell viability measured after 48 hrs by Neubauer chamber based microscopic analysis (reference value: 50.563%). It is filed as toxicity. The note with it: HMBA-stimulated FLC clone 745 cells, read-out: Activity.
The target in series [4] is Histone-lysine N-methyltransferase EZH2 (Mus musculus) (UniProt Q61188). In words: Inhibition of EZH2 in HMBA-stiumulated mouse FLC clone 745 cells assessed as increase in erythroid differentiation at IC50 concentration measured after 72 hrs by benzidine-H2O2 based assay (reference value: 69.6%). It is filed as cell-based.
Series [5] has as its target Histone-lysine N-methyltransferase, H3 lysine-79 specific (Mus musculus) (UniProt F7CVL0). Put plainly: Inhibition of DOT1L in HMBA-stiumulated mouse FLC clone 745 cells assessed as increase in erythroid differentiation at IC50 concentration measured after 96 hrs by benzidine-H2O2 based assay (reference value: 79.45%). It is filed as cell-based.
The target is the same in series [6]. In words: Inhibition of DOT1L in HMBA-stiumulated mouse FLC clone 745 cells assessed as increase in erythroid differentiation at IC50 concentration measured after 72 hrs by benzidine-H2O2 based assay (reference value: 69.6%). The series is classed as cell-based.
Series [7] concerns the target Histone-lysine N-methyltransferase KMT5B (Mus musculus) (UniProt Q3U8K7). In words: Inhibition of SUV420H1 in HMBA-stiumulated mouse FLC clone 745 cells assessed as increase in erythroid differentiation at IC50 concentration measured after 72 hrs by benzidine-H2O2 based assay (reference value: 69.6%). The series is classed as cell-based.
Series [8] shares this target. In words: Inhibition of SUV420H1 in HMBA-stiumulated mouse FLC clone 745 cells assessed as increase in erythroid differentiation at IC50 concentration measured after 96 hrs by benzidine-H2O2 based assay (reference value: 79.45%). The series is classed as cell-based.
Series [9] has as its target Protein arginine N-methyltransferase 3 (Mus musculus) (UniProt Q922H1). Put plainly: Inhibition of PRMT3 in HMBA-stiumulated mouse FLC clone 745 cells assessed as increase in erythroid differentiation at IC50 concentration measured after 72 hrs by benzidine-H2O2 based assay (reference value: 69.6%). It is filed as cell-based.
The target is the same in series [10]. Put plainly: Inhibition of PRMT3 in HMBA-stiumulated mouse FLC clone 745 cells assessed as increase in erythroid differentiation at IC50 concentration measured after 96 hrs by benzidine-H2O2 based assay (reference value: 79.45%). It is filed as cell-based.
A further series concerns FLC clone 745. In words: Cytotoxicity against mouse FLC clone 745 cells assessed as reduction in cell viability at IC50 concentration measured up to 96 hrs by Neubauer chamber based microscopic analysis. To be noted: flc clone 745, 96 h. The series is classed as toxicity. In a few lines: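 MEL-745 cells treated continuously with compound at its previously determined 48 h IC50, without inducer, for up to 96 h. Total cell number counted daily in a Neubauer chamber. Final DMSO ≤0.2% v/v.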

Series [11] can be described thus: Inhibition of G9a/GLP in HMBA-stiumulated mouse FLC clone 745 cells assessed as increase in erythroid differentiation at IC50 concentration measured after 96 hrs by benzidine-H2O2 based assay (reference value: 79.45%). The note with it: condition erythroleukemia.
Series [12] in a line: Inhibition of G9a/GLP in HMBA-stiumulated mouse FLC clone 745 cells assessed as increase in erythroid differentiation at IC50 concentration measured after 72 hrs by benzidine-H2O2 based assay (reference value: 69.6%). To be noted: condition erythroleukemia.
The target in series [13] is N-lysine methyltransferase SMYD2 (Mus musculus) (UniProt Q8R5A0). In words: Inhibition of SMYD2 in HMBA-stiumulated mouse FLC clone 745 cells assessed as increase in erythroid differentiation at IC50 concentration measured after 72 hrs by benzidine-H2O2 based assay (reference value: 69.6%). It is filed as cell-based.
Series [14] has the same target. Put plainly: Inhibition of SMYD2 in HMBA-stiumulated mouse FLC clone 745 cells assessed as increase in erythroid differentiation at IC50 concentration measured after 96 hrs by benzidine-H2O2 based assay (reference value: 79.45%). The series is classed as cell-based.

Chain of N-lysine methyltransferase SMYD2 (Mus musculus) (Q8R5A0 whole entry): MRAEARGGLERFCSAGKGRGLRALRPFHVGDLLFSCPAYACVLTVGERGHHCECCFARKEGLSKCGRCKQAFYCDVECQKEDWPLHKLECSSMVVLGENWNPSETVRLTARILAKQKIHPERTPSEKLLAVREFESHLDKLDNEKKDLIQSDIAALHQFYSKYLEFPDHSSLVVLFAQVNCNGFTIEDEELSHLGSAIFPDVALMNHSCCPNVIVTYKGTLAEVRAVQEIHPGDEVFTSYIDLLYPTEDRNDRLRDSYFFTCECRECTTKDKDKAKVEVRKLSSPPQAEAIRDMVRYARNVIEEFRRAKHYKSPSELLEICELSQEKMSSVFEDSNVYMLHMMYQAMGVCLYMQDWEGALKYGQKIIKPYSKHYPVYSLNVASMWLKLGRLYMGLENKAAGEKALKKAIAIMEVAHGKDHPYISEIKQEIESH
Chain of Histone-lysine N-methyltransferase EZH2 (Mus musculus) (Q61188 whole entry): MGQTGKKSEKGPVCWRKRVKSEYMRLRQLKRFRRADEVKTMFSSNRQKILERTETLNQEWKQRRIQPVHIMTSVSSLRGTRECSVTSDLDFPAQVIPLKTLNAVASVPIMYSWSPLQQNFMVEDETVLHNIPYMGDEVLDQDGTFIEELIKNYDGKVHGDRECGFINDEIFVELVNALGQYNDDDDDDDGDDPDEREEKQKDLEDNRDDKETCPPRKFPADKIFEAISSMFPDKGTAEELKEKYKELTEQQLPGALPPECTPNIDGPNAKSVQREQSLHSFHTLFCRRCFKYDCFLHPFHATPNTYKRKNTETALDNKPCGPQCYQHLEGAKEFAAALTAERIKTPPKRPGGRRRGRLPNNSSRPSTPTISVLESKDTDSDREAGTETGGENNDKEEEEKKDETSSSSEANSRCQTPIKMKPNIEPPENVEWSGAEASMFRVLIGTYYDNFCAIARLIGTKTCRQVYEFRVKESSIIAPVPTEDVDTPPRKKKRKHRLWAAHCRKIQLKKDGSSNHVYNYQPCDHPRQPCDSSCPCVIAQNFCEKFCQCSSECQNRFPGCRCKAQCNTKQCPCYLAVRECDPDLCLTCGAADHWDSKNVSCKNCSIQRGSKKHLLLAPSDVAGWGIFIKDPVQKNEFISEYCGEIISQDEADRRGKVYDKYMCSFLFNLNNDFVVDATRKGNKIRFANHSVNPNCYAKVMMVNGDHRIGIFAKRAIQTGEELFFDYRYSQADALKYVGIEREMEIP
Chain of Protein arginine N-methyltransferase 3 (Mus musculus) (Q922H1 whole entry): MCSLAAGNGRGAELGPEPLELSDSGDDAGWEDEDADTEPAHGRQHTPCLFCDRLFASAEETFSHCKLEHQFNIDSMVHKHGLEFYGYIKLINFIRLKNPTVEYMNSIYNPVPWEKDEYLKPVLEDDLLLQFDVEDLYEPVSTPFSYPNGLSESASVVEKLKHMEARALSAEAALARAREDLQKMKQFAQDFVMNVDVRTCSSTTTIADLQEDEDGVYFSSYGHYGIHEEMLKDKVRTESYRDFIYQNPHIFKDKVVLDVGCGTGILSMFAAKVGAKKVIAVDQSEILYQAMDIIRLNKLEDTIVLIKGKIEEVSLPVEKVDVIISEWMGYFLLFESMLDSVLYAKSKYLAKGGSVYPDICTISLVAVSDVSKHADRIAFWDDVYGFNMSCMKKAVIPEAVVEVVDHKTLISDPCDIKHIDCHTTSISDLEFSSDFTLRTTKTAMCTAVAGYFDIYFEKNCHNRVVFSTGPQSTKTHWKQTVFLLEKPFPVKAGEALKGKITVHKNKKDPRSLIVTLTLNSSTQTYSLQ
Chain of Histone-lysine N-methyltransferase, H3 lysine-79 specific (Mus musculus) (F7CVL0 as listed by the source): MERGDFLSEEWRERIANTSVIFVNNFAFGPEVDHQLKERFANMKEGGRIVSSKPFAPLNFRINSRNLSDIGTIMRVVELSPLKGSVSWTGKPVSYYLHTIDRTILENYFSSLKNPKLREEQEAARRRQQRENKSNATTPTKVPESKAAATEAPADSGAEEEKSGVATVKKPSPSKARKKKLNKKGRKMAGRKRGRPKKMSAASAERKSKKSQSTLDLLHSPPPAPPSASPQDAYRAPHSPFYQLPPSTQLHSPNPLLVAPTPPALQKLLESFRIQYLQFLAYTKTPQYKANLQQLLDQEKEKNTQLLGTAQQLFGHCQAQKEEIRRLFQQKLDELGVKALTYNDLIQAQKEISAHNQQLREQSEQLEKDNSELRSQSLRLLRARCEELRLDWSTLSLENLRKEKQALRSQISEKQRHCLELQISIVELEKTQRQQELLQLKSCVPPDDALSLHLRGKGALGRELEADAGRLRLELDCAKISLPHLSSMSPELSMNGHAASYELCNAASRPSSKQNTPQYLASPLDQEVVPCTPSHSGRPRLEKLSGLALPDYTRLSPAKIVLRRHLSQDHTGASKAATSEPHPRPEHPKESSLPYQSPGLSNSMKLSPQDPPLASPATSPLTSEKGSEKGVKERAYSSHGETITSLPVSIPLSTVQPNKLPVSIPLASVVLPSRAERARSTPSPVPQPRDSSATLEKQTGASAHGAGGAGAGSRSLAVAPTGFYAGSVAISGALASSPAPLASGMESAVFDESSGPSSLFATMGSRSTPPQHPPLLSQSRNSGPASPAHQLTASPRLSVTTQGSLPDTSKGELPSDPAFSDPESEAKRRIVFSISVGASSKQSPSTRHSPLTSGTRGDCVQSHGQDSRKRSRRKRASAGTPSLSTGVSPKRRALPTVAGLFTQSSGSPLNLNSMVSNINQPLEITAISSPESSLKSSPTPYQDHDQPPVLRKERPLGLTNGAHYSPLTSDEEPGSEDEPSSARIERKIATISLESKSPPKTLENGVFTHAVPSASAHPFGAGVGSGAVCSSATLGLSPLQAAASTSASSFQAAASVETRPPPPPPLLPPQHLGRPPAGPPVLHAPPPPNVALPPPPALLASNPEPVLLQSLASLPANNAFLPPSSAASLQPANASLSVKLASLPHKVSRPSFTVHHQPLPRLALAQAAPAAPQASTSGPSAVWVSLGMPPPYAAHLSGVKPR
Chain of Histone-lysine N-methyltransferase KMT5B (Mus musculus) (Q3U8K7 whole entry): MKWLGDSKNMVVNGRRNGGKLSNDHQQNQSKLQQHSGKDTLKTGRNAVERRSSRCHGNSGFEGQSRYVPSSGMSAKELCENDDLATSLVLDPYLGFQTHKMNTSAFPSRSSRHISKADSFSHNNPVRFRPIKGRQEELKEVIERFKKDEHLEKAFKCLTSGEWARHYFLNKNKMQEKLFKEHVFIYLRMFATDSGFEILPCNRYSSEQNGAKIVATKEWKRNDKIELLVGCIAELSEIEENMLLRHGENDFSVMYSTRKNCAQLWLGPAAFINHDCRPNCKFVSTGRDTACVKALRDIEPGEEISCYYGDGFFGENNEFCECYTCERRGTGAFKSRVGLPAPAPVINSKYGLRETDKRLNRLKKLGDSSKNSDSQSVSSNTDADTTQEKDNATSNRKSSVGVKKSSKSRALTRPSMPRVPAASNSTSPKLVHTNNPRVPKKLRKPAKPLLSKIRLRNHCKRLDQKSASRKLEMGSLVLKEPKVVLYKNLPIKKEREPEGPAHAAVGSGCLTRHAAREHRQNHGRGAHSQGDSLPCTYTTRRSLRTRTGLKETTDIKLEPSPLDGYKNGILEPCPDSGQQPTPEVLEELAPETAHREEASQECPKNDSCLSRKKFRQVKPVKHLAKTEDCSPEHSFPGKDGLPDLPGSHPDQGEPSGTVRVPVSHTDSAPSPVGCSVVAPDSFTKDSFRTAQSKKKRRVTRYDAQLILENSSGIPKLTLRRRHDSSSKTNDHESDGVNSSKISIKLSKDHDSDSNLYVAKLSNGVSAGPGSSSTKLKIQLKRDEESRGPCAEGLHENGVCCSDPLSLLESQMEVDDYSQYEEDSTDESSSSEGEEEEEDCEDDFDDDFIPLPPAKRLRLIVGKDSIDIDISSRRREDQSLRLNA

Turning to `CCc1cc(C)[nH]c(=O)c1CNC(=O)c1cc(-c2ccc(N3CCN(C(C)C)CC3)nc2)cc2c1cnn2C(C)C`, the inhibition in series [1] and in [4] was under 1% in each case. In addition, the IC50 at 48 h in series [2] came out at 3200 nM. Further, the viability at 48 h in series [3] was found to be 6.96%.
For `CC(C)N(CCCNC(=O)Nc1ccc(C(C)(C)C)cc1)C[C@H]1O[C@@H](n2cc(Br)c3c(N)ncnc32)[C@H](O)[C@@H]1O`, the IC50 at 48 h in [2] was 2300 nM. Further, the viability at 48 h in [3] amounted to 23.9%. The results for the inhibition in series [5] and in [6] were 6.64% and 4.3%, respectively.
In the case of `Clc1cc2c(NC3CCCC3)nnc(-c3ccncc3)c2cc1Cl`, the IC50 at 48 h in series [2] is 20000 nM. Further, in series [3], the viability at 48 h was 27.2%. For the same compound, the inhibition in series [7] is under 1%; in series [8], 19%.
Turning to `O=C(NCC(=O)N1CCCC1)Nc1ccc2cnccc2c1`, the IC50 at 48 h in [2] stood at 11000 nM. In series [3], the viability at 48 h is 31.6%. Moreover, the inhibition was determined as 18.9% in series [9] and 47.7% in series [10].
On to `CCCc1cc(C)[nH]c(=O)c1CNC(=O)c1cc(-c2ccnc(N3CCN(C)CC3)c2)cc2c1cnn2C(C)C`, for which the inhibition in series [1] and in [4] was under 1% in each case. For the same compound, the IC50 at 48 h in [2] was found to be 2200 nM. The viability at 48 h in series [3] was 20.6%.
As for `COc1cc2c(NC3CCN(C(C)C)CC3)nc(N3CCC(F)(F)CC3)nc2cc1OCCCN1CCCC1`, the IC50 at 48 h in series [2] worked out at 1600 nM. Also, the viability at 48 h in series [3] worked out at 4.2%. For the same compound, the Activity entry in the series on FLC clone 745 is recorded as “Toxic”. Moreover, the “inhibition (INH)” value in series [11] and in series [12] was under 1% each time.
Take `O=C([C@@H](Cc1cccc(C(F)(F)F)c1)NS(=O)(=O)c1cc(F)c2c(c1)CCNC2)N1CCCC1`: the IC50 at 48 h in series [2] came out at 20000 nM. The viability at 48 h in series [3] turned out to be 18.7%.
Regarding `Cc1cn(CCN2CCN(c3ccccc3-c3cc(C#N)cc(C(=O)NCCCN4CCCC4)c3)CC2)c2ccccc12`, the IC50 at 48 h in series [2] worked out at 680 nM. Besides, the viability at 48 h in series [3] was 16.6%. Further, the inhibition turned out to be 1.3% in series [13] and 9% in series [14].
The matching figures for `CCN(C(=O)CO)[C@H]1CN(/C(=N\C#N)Nc2cccc(OC(F)F)c2)N=C1c1ccc(Cl)c(Cl)c1`: 4700 nM, 22.8%, 12.7% and 22.6%.
For the compound `COc1cc2c(NC3CCN(C(C)C)CC3)nc(C3CCCCC3)nc2cc1OCCCN1CCCC1`, the IC50 at 48 h in series [2] came to 440 nM. Moreover, the viability at 48 h in series [3] is 7.56%. Also, the Activity entry with FLC clone 745 is on record as “Toxic”. Moreover, the “inhibition (INH)” value in [11] and in [12] was under 1% each time.
With `CN1CCN(c2ccc(-c3cccc(CN4CCOCC4)c3)cc2NC(=O)c2c[nH]c(=O)cc2C(F)(F)F)CC1`, in [3], the viability at 48 h was 7.57%. In the series on FLC clone 745, the Activity entry was “Toxic”.
